Measured values from PMC3034256 (Chemistry & biology, 2011).
Several values for one entry are separate records, joined by “and”; a condition that tells them apart may be missing. Equal entries are not always repeated.

Legend:
CD45 = target: T1, CD45 (Homo sapiens, UniProt P08575); test: PTP-catalyzed pNPP hydrolysis, CD45; format: biochemical
T1 sequence (P08575 26-1306): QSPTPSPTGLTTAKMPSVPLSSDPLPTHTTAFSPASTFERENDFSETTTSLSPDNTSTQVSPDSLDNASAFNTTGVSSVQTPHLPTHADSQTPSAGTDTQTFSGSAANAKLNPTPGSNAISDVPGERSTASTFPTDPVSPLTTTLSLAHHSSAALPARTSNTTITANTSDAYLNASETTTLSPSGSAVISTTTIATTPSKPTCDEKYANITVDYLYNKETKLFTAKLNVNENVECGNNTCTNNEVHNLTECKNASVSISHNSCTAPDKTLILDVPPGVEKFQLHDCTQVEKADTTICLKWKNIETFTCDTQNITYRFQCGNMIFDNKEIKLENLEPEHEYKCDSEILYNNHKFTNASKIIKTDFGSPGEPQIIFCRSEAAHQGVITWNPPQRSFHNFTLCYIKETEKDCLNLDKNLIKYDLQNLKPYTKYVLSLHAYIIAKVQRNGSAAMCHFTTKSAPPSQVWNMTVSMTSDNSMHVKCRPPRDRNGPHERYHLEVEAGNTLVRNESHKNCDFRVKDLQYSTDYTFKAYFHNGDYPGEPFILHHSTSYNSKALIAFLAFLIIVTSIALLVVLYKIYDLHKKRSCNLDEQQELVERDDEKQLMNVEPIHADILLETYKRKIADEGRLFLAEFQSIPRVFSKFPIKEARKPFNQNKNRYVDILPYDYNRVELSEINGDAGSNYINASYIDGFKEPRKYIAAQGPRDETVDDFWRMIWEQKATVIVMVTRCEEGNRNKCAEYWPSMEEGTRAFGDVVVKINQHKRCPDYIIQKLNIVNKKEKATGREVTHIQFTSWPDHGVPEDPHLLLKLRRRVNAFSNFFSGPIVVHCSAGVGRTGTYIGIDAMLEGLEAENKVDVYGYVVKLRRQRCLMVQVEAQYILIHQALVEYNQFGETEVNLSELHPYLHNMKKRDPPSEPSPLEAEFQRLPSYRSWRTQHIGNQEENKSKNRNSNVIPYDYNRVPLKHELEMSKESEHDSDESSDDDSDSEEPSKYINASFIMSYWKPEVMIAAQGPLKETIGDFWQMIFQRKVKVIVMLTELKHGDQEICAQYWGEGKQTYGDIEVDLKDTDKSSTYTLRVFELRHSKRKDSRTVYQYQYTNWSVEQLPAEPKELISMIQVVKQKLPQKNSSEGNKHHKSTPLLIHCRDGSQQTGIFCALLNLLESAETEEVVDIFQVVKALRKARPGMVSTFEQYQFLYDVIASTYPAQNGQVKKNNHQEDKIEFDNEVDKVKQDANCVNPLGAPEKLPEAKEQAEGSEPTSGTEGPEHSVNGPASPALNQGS
Procedure, shortened: (§1)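 pNPP hydrolysis was run at 25 °C in 50 mM 3,3-dimethylglutarate, pH 7.0, 1 mM EDTA, ionic strength 0.15 M (NaCl). pNPP was fixed at each enzyme's experimentally determined Km, and reactions were started with enzyme. They were quenched with NaOH and corrected with no-enzyme controls. p-Nitrophenol was read at 405 nm. IC50 was fitted from AI/A0 = IC50/(IC50+[I]).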

SHP2 = target: T2, SHP2 (Homo sapiens, UniProt Q06124); test: PTP-catalyzed pNPP hydrolysis, SHP2; format: biochemical
T2 sequence (Q06124 262-528): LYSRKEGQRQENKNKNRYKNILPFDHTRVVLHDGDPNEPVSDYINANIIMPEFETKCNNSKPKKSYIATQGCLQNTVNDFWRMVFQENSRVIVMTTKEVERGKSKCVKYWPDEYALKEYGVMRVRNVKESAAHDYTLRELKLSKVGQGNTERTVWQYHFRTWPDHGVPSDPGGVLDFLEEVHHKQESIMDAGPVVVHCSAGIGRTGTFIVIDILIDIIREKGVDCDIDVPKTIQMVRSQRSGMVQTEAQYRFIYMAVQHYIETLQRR
Procedure, shortened: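 The SHP2 catalytic domain (residues 262–528) hydrolysed pNPP at 25 °C, pH 7.0 (50 mM 3,3-dimethylglutarate, 1 mM EDTA, ionic strength 0.15 M). Single-point screening used 10 µM final test compound. IC50 was measured at pNPP = Km by A405 after NaOH quench, fitted to AI/A0 = IC50/(IC50+[I]). For Ki and mode, initial rates at inhibitor 0–3 Ki and pNPP 0.2–5× apparent Km were fitted to kinetic equations.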

Jurkat T cells = test: TCR-mediated tyrosine phosphorylation in Jurkat T cells; format: cell-based; conditions: 2 h pretreatment (2 µM; TTN 2–4 µM), 10 µg/mL anti-CD3
human primary T-cell = conditions: ref Shim et al., 2002; cited from earlier work
Cdc14A = target: T3, Cdc14A (Homo sapiens, UniProt Q9UNH5); test: PTP-catalyzed pNPP hydrolysis, Cdc14A; format: biochemical
T3 sequence (Q9UNH5 1-594): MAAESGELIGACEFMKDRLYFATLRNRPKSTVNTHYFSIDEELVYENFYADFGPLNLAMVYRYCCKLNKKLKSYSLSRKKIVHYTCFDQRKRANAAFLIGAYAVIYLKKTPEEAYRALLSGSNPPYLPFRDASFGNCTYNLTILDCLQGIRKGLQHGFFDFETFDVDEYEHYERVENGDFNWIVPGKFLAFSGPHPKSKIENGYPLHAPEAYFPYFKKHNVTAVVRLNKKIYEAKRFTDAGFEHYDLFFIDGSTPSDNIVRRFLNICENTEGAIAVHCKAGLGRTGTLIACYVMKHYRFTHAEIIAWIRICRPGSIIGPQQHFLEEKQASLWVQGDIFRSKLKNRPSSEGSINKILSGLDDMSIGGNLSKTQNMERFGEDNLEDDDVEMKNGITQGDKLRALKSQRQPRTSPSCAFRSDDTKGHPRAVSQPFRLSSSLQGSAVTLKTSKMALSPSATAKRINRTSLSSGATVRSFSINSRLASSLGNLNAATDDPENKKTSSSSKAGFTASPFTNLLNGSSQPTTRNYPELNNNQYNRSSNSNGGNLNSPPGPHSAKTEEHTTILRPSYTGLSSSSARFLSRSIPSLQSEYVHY
Procedure, shortened: as §1

PP2A = conditions: biochemical assays; cited from earlier work

Compound `C=C/C(=C/C(=O)C[C@H](C)C[C@@H](C)CC[C@H](O)[C@H](C)C(=O)C[C@@H](O)[C@H](C)[C@@H](C)OC(=O)C[C@@H](O)C1=C(C)C(=O)OC1=O)CC` [TTN, tautomycetin] has an IC50 (CD45) greater than 50000 nM, an IC50 (SHP2) of 2900 ± 200 nM and a Ki (SHP2) of 1600 ± 100 nM. For the same compound, the “reduction of SHP2 activity” value (SHP2; 10 µM compound, pNPP, pH 7, 25 °C) was 80–90%, the “preference for SHP2 over all PTPs examined” value (SHP2; from IC50 values) was no less than 5 fold and the “mode of SHP2 inhibition” value (SHP2; pNPP hydrolysis, 25 °C, pH 7.0) was “competitive inhibitors”. The “effect on TCR-mediated tyrosine phosphorylation” value (Jurkat T cells) was “efficiently attenuated”, the “concentration inhibiting human primary T-cell tyrosine phosphorylation” value (human primary T-cell) was 1 µg/mL and 1.65 µM and the IC50 (Cdc14A) was greater than 50000 nM. For the same compound, the “inhibition of PP2A” value (PP2A) was “low nM range”.
